Data published in ChEMBL document CHEMBL1121364, “Nucleoside conjugates as potential antitumor agents. 3. Synthesis and antitumor activity of 1-(beta-D-arabinofuranosyl)cytosine conjugates of corticosteroids” (1980).

Columns and labels:
[1] = test system: L1210; test: Antitumor activity in the mice with intraperitoneal implanted L1210 lymphoid leukemia at the dose of 9.2 and 13.2 mg/kg/day x 5 was determined as mean survival of treated group compared to untreated; 15/11; type: functional, Mus musculus
[2] = test system: L1210; test: Antitumor activity in the mice with intraperitoneal implanted L1210 lymphoid leukemia at the dose 18 and 27.7 mg/kg/day x 5 was determined as Survival time in days; Range is 9-17 days; type: functional, Mus musculus
Method in brief: (§1)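 Female C3D2F1/J mice (C3H/HeJ × DBA/2J), groups of six to eight, average weight 25 g. Each mouse got 1 × 10^6 L1210 ascites cells ip, taken from DBA/2Ha donor mice bearing 3-5 day tumors. Compound was dissolved in 0.154 N NaOH and neutralized with 0.154 N HCl (final 0.9% NaCl). Dosed ip daily ×5, starting 24 h after implant. Recorded body weight change on day 8, survival range, median survival and 30-day survivors. ILS = (T/C − 1) × 100.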

[3] = test system: L1210; test: Antitumor activity in mice with intraperitoneal implanted L1210 lymphoid leukemia at the dose 18 and 27.7 mg/kg/day x 5 was determined as weight change (g/mouse) on 8th day; type: functional
Method in brief: (§2)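 C3D2F1/J female mice (C3H/HeJ × DBA/2J), groups of six to eight, average 25 g, inoculated ip with 1 × 10^6 L1210 ascites cells taken from DBA/2Ha donor mice carrying 3-5 day tumors. Compound dissolved in 0.154 N NaOH, then neutralized with 0.154 N HCl to give 0.9% NaCl. Given ip daily for 5 consecutive days starting 24 h after implantation. Body weight change per mouse recorded on day 8.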

[4] = test system: L1210; test: Antitumor activity in mice with intraperitoneal implanted L1210 lymphoid leukemia at the dose 9.2 and 13.2 mg/kg/day x 5 was determined as weight change (g/mouse) on 8th day; type: functional; method in brief: as §2
[5] = test system: L1210; test: Antitumor activity in the mice with intraperitoneal implanted L1210 lymphoid leukemia at the dose 18 and 27.7 mg/kg/day x 5 was determined and number of animals survived on 30 th day were reported; 0/8; type: functional, Mus musculus; method in brief: as §1
[6] = test system: L1210; test: Antitumor activity in the mice with intraperitoneal implanted L1210 lymphoid leukemia at the dose 9.2 and 13.2 mg/kg/day x 5 was determined as Survival time in days; Range is 11-28 days; type: functional, Mus musculus
Method in brief: (§3)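 C3D2F1/J female mice (C3H/HeJ female × DBA/2J male), groups of six to eight, average weight 25 g. Inoculated ip with 1 × 10^6 L1210 ascites cells taken from DBA/2Ha donor mice bearing 3-5 day old tumors. Compounds were dissolved in 0.154 N NaOH, neutralized with 0.154 N HCl (final 0.9% NaCl), and given ip daily for 5 days from 24 h post-implant. Median survival T/C; ILS = (T/C − 1) × 100; 30-day survivors counted.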

[7] = test system: L1210; test: Antitumor activity in the mice with intraperitoneal implanted L1210 lymphoid leukemia at the dose 18 and 27.7 mg/kg/day x 5 was determined as percentage increase in the life span as compared with control tumor bearers; type: functional, Mus musculus; method in brief: as §1
[8] = test system: L1210; test: Antitumor activity in the mice with intraperitoneal implanted L1210 lymphoid leukemia at the dose 9.2 and 13.2 mg/kg/day x 5 was determined as percentage increase in the life span as compared with control tumor bearers; type: functional, Mus musculus; method in brief: as §3
[9] = test system: L1210; test: Antitumor activity in the mice with intraperitoneal implanted L1210 lymphoid leukemia at the dose of 18 and 27.7 mg/kg/day x 5 was determined as mean survival of treated group compared to untreated; 13/9; type: functional, Mus musculus; method in brief: as §3
[10] = test system: L1210; test: Antitumor activity in the mice with intraperitoneal implanted L1210 lymphoid leukemia at the dose 9.2 and 13.2 mg/kg/day x 5 was determined and number of animals survived on 30 th day were reported; 0/6; type: functional, Mus musculus; method in brief: as §3
[11] = test system: L1210; test: Antitumor activity in mice with intraperitoneal implanted L1210 lymphoid leukemia at the dose 25 mg/kg/day x 5 was determined as weight change (g/mouse) on 8th day; type: functional; method in brief: as §2
[12] = test system: L1210; test: Antitumor activity in the mice with intraperitoneal implanted L1210 lymphoid leukemia at the dose 25 mg/kg/day x 5 was determined as percentage increase in the life span as compared with control tumor bearers; type: functional; settings: Mus musculus, L1210, ip; method in brief: as §1
[13] = test system: L1210; test: Antitumor activity in mice with intraperitoneal implanted L1210 lymphoid leukemia at the dose 5 mg/kg/day x 5 was determined as weight change (g/mouse) on 8th day; type: functional; method in brief: as §2
[14] = test system: L1210; test: Antitumor activity in the mice with intraperitoneal implanted L1210 lymphoid leukemia at the dose 5 mg/kg/day x 5 was determined and number of animals survived on 30 th day were reported; 0/7; type: functional, Mus musculus; method in brief: as §1
[15] = test system: L1210; test: Antitumor activity in mice with intraperitoneal implanted L1210 lymphoid leukemia at the dose 9.2 mg/kg/day x 5 was determined as weight change (g/mouse) on 8th day; type: functional; method in brief: as §2
[16] = test system: L1210; test: Antitumor activity in the mice with intraperitoneal implanted L1210 lymphoid leukemia at the dose 9.2 mg/kg/day x 5 was determined and number of animals survived on 30 th day were reported; 1/7; type: functional, Mus musculus; method in brief: as §3
[17] = test system: L1210; test: Antitumor activity in mice with intraperitoneal implanted L1210 lymphoid leukemia at the dose 18.2 mg/kg/day x 5 was determined as weight change (g/mouse) on 8th day; type: functional; method in brief: as §2
[18] = test system: L1210; test: Antitumor activity in the mice with intraperitoneal implanted L1210 lymphoid leukemia at the dose 18.2 mg/kg/day x 5 was determined and number of animals survived on 30 th day were reported; 0/8; type: functional, Mus musculus; method in brief: as §1
[19] = test system: L1210; test: Antitumor activity in the mice with intraperitoneal implanted L1210 lymphoid leukemia at the dose of 9.2 mg/kg/day x 5 was determined as mean survival of treated group compared to untreated; 17/9; type: functional, Mus musculus
[20] = test system: L1210; test: Antitumor activity in the mice with intraperitoneal implanted L1210 lymphoid leukemia at the dose of 18.2 mg/kg/day x 5 was determined as mean survival of treated group compared to untreated; 14.5/10; type: functional, Mus musculus; method in brief: as §3
[21] = test system: L1210; test: Antitumor activity in the mice with intraperitoneal implanted L1210 lymphoid leukemia at the dose 5 mg/kg/day x 5 was determined as percentage increase in the life span as compared with control tumor bearers; type: functional; settings: Mus musculus, L1210, ip; method in brief: as §1
[22] = test system: L1210; test: Antitumor activity in the mice with intraperitoneal implanted L1210 lymphoid leukemia at the dose 25 mg/kg/day x 5 was determined as Survival time in days; Range is 9-16 days; type: functional, Mus musculus; method in brief: as §1
[23] = test system: L1210; test: Antitumor activity in the mice with intraperitoneal implanted L1210 lymphoid leukemia at the dose 18.2 mg/kg/day x 5 was determined as percentage increase in the life span as compared with control tumor bearers; type: functional; settings: Mus musculus, L1210, ip; method in brief: as §1
[24] = test system: L1210; test: Antitumor activity in the mice with intraperitoneal implanted L1210 lymphoid leukemia at the dose 9.2 mg/kg/day x 5 was determined as percentage increase in the life span as compared with control tumor bearers; type: functional; settings: Mus musculus, L1210, ip; method in brief: as §3
[25] = test system: L1210; test: Antitumor activity in the mice with intraperitoneal implanted L1210 lymphoid leukemia at the dose of 5 mg/kg/day x 5 was determined as mean survival of treated group compared to untreated; 13.5/9; type: functional, Mus musculus; method in brief: as §3
[26] = test system: L1210; test: Antitumor activity in the mice with intraperitoneal implanted L1210 lymphoid leukemia at the dose 5 mg/kg/day x 5 was determined as Survival time in days; Range is 9-22 days; type: functional, Mus musculus; method in brief: as §1
[27] = test system: L1210; test: Antitumor activity in the mice with intraperitoneal implanted L1210 lymphoid leukemia at the dose 25 mg/kg/day x 5 was determined and number of animals survived on 30 th day were reported; 0/8; type: functional, Mus musculus; method in brief: as §1
[28] = test system: L1210; test: Antitumor activity in the mice with intraperitoneal implanted L1210 lymphoid leukemia at the dose 18.2 mg/kg/day x 5 was determined as Survival time in days; Range is 10-19 days; type: functional, Mus musculus; method in brief: as §1
[29] = test system: L1210; test: Antitumor activity in the mice with intraperitoneal implanted L1210 lymphoid leukemia at the dose 9.2 mg/kg/day x 5 was determined as Survival time in days; Range is 14-42 days; type: functional, Mus musculus; method in brief: as §3

Q: How did the T/C [1] turn out when C[C@H]1C[C@@H]2[C@H]([C@@H](O)C[C@@]3(C)[C@H]2CC[C@]3(O)C(=O)CO)[C@@]2(C)C=CC(=O)C=C12.Nc1ccn([C@@H]2O[C@H](CO)[C@@H](O)[C@@H]2O)c(=O)n1 was run?
A: 15

Q: What about the Survival time [2] of the same molecule?
A: 9 days

Q: What about the Weight change [3] of the same molecule?
A: -1.38 g mouse-1

Q: What about the Weight change [4] of the same molecule?
A: -2.38 g mouse-1

Q: And the Survivors [5]?
A: 0

Q: And the Survival time [6]?
A: 11 days

Q: What about the ILS [7] of the same molecule?
A: 44%

Q: What about the ILS [8] of the same molecule?
A: 36%

Q: And the T/C [9]?
A: 13

Q: What about the Survivors [10] of the same molecule?
A: 0

Q: With Nc1ccn([C@@H]2O[C@H](CO)[C@@H](O)[C@@H]2O)c(=O)n1 [CYTARABINE] as the molecule, how does the Weight change [11] read?
A: -3.8 g mouse-1

Q: And the ILS at 25 mg/kg/day [12]?
A: 19%

Q: And the Weight change [13]?
A: 2 g mouse-1

Q: And the Survivors [14]?
A: 0

Q: And the Weight change [15]?
A: -0.63 g mouse-1

Q: What about the Survivors [16] of the same molecule?
A: 1

Q: What about the Weight change [17] of the same molecule?
A: -3.64 g mouse-1

Q: And the Survivors [18]?
A: 0

Q: And the T/C [19]?
A: 17

Q: What about the T/C [20] of the same molecule?
A: 14.5

Q: And the ILS at 5 mg/kg/day [21]?
A: 50%

Q: And the Survival time [22]?
A: 9 days

Q: And the ILS at 18.2 mg/kg/day [23]?
A: 45%

Q: And the ILS at 9.2 mg/kg/day [24]?
A: 89%

Q: What about the T/C [25] of the same molecule?
A: 13.5

Q: What about the Survival time [26] of the same molecule?
A: 9 days

Q: What about the Survivors [27] of the same molecule?
A: 0

Q: And the Survival time [28]?
A: 10 days

Q: What about the Survival time [29] of the same molecule?
A: 14 days
